Source: PubChem (several laboratories)
ERb SRC1 inh = blocks coactivator binding to human estrogen receptor beta. inhibition, % at 25.6 µM. AID 633. TR-FRET ER-beta LBD / SRC1-Cy5 peptide binding; receptor agonist-loaded with 1 µM estradiol. hit rate 1.3% among 86,000. Q92731;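 active = compounds whose percent inhibition of the receptor-coactivator binding signal exceeds about 50% in the single-dose screen, limit read from the data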
RORa activator = RORA (human) activation. activation, % at 10 µM. hit rate 1.5% among 65,000. CHO-K1 Gal4-RORA LBD luciferase reporter, luminescence; percent increase over mock-subtracted basal signal. P35398;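 active = activation above the mean of all tested compounds plus 3 SD, cut at about 49% in these data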
Target sequence (P35398 whole entry, looked up, the tested form may be a part): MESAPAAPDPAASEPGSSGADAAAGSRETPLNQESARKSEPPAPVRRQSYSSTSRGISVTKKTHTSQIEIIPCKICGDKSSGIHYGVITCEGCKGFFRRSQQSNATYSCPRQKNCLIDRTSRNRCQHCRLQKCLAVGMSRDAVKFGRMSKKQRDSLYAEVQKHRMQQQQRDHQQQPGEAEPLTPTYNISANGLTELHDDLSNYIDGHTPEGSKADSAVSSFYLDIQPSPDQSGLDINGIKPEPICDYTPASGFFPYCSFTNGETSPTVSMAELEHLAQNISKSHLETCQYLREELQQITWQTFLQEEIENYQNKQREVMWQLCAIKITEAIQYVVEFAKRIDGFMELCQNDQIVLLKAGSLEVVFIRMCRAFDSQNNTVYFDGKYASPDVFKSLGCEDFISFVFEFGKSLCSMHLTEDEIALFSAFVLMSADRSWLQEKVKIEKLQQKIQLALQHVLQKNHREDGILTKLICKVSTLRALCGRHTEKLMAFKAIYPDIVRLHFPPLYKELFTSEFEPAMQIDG
ERa SRC1 inh = ER-alpha (human) coactivator binding inhibition; TR-FRET ER-alpha LBD / SRC-1 peptide, estradiol-bound; inhibition, % at 25.6 µM; hit rate 1.7% among 86,000; in the data active = inhibition above about 50%
PTK2B oligo ant = antagonists of human Pyk2 oligomerization | z-score (the deposit names both 25 µM and 10 µM) | AID 1347419 | hit rate 0.83% among 99,000 | Q293 cells, Pyk2 FERM NanoBiT luminescence; active compounds read low;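 active = Z-score of -3 or lower, scaled per plate to the spread of control and sample wells; inactive = z-score above -3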;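 also: negative z-score means lost luminescence so less FERM oligomerization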
SF1 activator = activates the human nuclear receptor SF-1 | Q13285 | CHO-K1 Gal4-SF-1 LBD luciferase reporter; % increase over DMSO SF-1-specific signal | activation, % at 10 µM | hit rate 1.9% among 65,000 | AID 522;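 active = activation above the mean activation of all tested compounds plus 3 SD, cut at about 50% in these data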
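material = CHO-K1 cells with Gal4–hSF-1 LBD chimera plus Gal4-driven luciferase | compound = 10 µM single point, 1% DMSO | incubation = 20 h compound exposure at 37 °C after 1 h cell settling | measured by = SteadyLite luciferase luminescence | evaluation = percent activation relative to DMSO median and mock-transfected background | control set = DMSO negative control and −SF1 background wells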
ERa SRC1 pot = ER-alpha (human) coactivator binding potentiation. TR-FRET ERalpha-LBD/SRC-Cy5 coactivator binding, 2 h; 100 = basal binding, no effect. coactivator binding (% of control), % at 25.6 µM. hit rate 1.3% among 86,000; in the data active = activity above about 200%;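 also: binding measured in presence of low estradiol as agonist stimulus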
A number is an active result; . = inactive; / = not tested or not shown; [ ] = remark or other dose. An excerpt weighted towards active compounds, which were near 4.8% of everything screened.

SMILES	ERb SRC1 inh	RORa activator	ERa SRC1 inh	PTK2B oligo ant	SF1 activator	ERa SRC1 pot
CCn1c2ccccc2c2nnc(SCc3cc(=O)n4ccsc4n3)nc21	.	.	.	/	.	.
Cc1nn2c(-c3cccc(NC(=O)CSc4nc5ccccc5o4)c3)nnc2c2ccccc12	55	.	69[fluorescence artefact?]	.	.	.
Cc1cc(OCC(=O)Nc2ccncc2)ccc1Br	.	.	.	.	.	.
Cc1nc(N2CCC(C)CC2)c2nnn(Cc3ccccc3)c2n1	.	/	.	.	/	.
O=C(CSc1nc2ccccc2o1)c1ccc2c(c1)OCCO2	.	.	.	.	.	.
Cc1ccc(NC(=O)c2sc3nc[nH]c(=O)c3c2C)c(C)c1	/	/	/	.	/	/
CS(=O)(=O)c1ccc2nc(NC(=O)C3COc4ccccc4O3)sc2c1 (configuration not stated)	.	.	.	.	52	.
COC(=O)c1ccccc1NC(=O)c1cnn2c(C(F)F)cc(C3CC3)nc12	.	.	.	-3.6	.	.
N#Cc1c(N)nc(SC2CCCCC2=O)c(C#N)c1-c1ccco1 (configuration not stated)	.	.	.	.	.	217[fluorescence artefact?]
CC(C)N(O)C(=O)NC(C)(C)C	.	.	.	.	.	.
O=c1c2ccccc2c(-c2ccc(Cl)cc2)nn1-c1ccccc1	/	/	/	.	/	/
CCOC(=O)c1c(N2C(=O)C3CC(C)=C(C)CC3C2=O)sc(C)c1C (configuration not stated)	.	/	.	.	/	.
O=C(CSc1cccc(C(F)(F)F)c1)NC(=O)NCc1ccco1	.	.	53.5	.	.	.
O=C(c1cnccn1)N(Cc1cccs1)C1(C(=O)NC2CCCC2)CCCCC1	/	/	/	.	/	/
c1csc(-c2cnc3ccccc3n2)c1	.	95	.	.	50	.
CS(=O)(=O)N(CCc1ccccc1)CC(=O)NCc1cccnc1	.	.	.	.	.	.
COC(=O)c1ccc(NC(=O)C2CCCN(S(=O)(=O)c3cnc[nH]3)C2)cc1 (configuration not stated)	.	.	.	/	.	.
N#CCSc1nc(Nc2ccc3c(c2)OCO3)c2ccccc2n1	.	.	.	-4.2	.	.
CN1C(=O)COc2ccc(C(=O)c3oc4ccccc4c3-c3cnc4c(c3)COc3ccccc3-4)cc21	.	/	.	/	/	317[fluorescence artefact?]
Cc1cc(NC(=O)c2ccoc2C)no1	.	/	.	.	/	.
N#Cc1c(N)nc(SCc2ccccn2)c(C#N)c1-c1cccs1	.	.	.	-3.8	.	373[fluorescence artefact?]
CC1CCCCN1S(=O)(=O)c1ccc(C(=O)Nc2sccc2C(N)=O)cc1 (configuration not stated)	.	/	.	/	/	.
CC1CC(C)CN(CCCNC(=O)c2ccc3c(c2)NC(=O)C(N2CCCCC2)S3)C1 (configuration not stated)	.	.	.	.	.	.
CC(C)c1cc(CN2CCN(CCC#N)CC2)cc(C(C)C)c1O	.	.	.	.	.	.
CN(C)S(=O)(=O)c1ccc(NC(=O)c2ccccn2)cc1	.	57	.	.	74	.
SMILES	ERb SRC1 inh	RORa activator	ERa SRC1 inh	PTK2B oligo ant	SF1 activator	ERa SRC1 pot
Cc1nc(SCn2nnc3ccccc3c2=O)c2c(C)c(C)sc2n1	.	.	64[fluorescence artefact?]	/	.	.
O=C(Nc1cc(C(F)(F)F)ccc1N1CCCCC1)c1ccco1	.	.	.	.	.	693[fluorescence artefact?]
CCOC(=O)c1cc(OC(=O)c2ccccc2OC)n(-c2ccccc2)n1	.	/	74[fluorescence artefact?]	.	/	.
COC(=O)c1c(-c2ccccc2)csc1NC(=O)c1ccco1	.	96	.	.	.	.
CCOC(=O)CSc1nc2cc(OCC)ccc2cc1C#N	.	53	.	.	.	351[fluorescence artefact?]
O=C(CCN1C(=O)c2ccccc2C1=O)Nn1cnnc1	.	.	.	.	.	.
Cn1nc([N+](=O)[O-])c2c(-c3nc4ccccc4s3)c(N)n(C3CCCCC3)c2c1=O	65	/	93	.	/	.
C=CCn1c(SCC(=O)NC2CCCCC2)nnc1C(C)NC(=O)c1cccs1 (configuration not stated)	.	.	83.3	.	.	.
CCC(C)NC(=O)c1cc(-c2ccc(OC)cc2)on1 (configuration not stated)	.	60	.	.	.	.
Cc1ccc(-n2nnnc2SCc2nnc(-c3ccccc3Br)o2)c(C)c1	.	.	.	.	.	.
CC(=O)c1cccc(NC(=O)C2CCCCC2)c1	.	.	.	.	.	262.7
CCOC(=O)c1cn2c3c(c(F)c(F)c(F)c3c1=O)SC(N1CCCC1)=N2	.	.	.	/	.	268[fluorescence artefact?]
